RTF Ca sens act: increases calcium sensitivity of human cardiac regulated thin filaments. P19429+P45379. IANBD-labeled TnC RTF fluorescence at EC20 calcium; 0% EC20 calcium, 100% full calcium. activation, % at 7.2 µM. 340,000 compounds, 0.24% hits. AID 493008;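 active = activation above the mean over all tested compounds plus 3 SD, cut at about 30% in these data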;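 note: rise in fluorescence read as greater calcium sensitivity of cardiac thin filaments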
Tn7 DDE FP: disrupts Tn7 cyclic peptide binding to fibrin D-Dimer-E complex; P02675; FP displacement of FITC-Tn7 peptide from fibrin DD(E); 0% = median of compound wells per plate; inhibition, % at 8.3 µM; 370,000 compounds, 0.13% hits; AID 720508;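 active = inhibition above the mean of compounds falling within the control limits plus 3 SD of them, cut at about 14% in these data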;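 note: 0% = plate median of compound wells and 100% = 10 µM Aha-Tn7 peptide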
Target sequence (P02675 whole entry, looked up): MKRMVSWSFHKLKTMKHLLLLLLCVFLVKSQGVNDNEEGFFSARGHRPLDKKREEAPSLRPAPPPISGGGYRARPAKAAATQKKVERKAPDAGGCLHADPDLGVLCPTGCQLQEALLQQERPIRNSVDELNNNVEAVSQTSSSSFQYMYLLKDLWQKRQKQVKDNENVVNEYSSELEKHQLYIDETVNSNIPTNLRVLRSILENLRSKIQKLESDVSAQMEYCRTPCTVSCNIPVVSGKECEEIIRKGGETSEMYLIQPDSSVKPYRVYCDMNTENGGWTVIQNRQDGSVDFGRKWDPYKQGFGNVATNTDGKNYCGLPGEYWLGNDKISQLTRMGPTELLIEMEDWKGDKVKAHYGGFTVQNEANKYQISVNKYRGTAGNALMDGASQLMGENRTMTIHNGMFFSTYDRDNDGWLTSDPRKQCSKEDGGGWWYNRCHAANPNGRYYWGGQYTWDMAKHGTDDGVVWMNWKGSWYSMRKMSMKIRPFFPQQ
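Test system – human fibrin DD(E) · Times – 10 min preincubation, 3 h with tracer, room temperature · Detection – fluorescence polarization of the labelled Tn7 tracer · Measure – percent inhibition normalized to high-control wells · Benchmarks – high control wells with 10 µM unlabelled Aha-Tn7 peptide (full inhibition) · Repeats – singlicate testing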
Cardiac RTF inh: cardiac RTF calcium desensitization; 340,000 compounds, 0.12% hits; AID 493244; P19429+P45379; inhibition, % at 7.15 µM; IANBD-labeled cardiac RTF, Ca2+ fluorescence;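 active = inhibition above the mean inhibition of all tested compounds plus 3 SD, cut at about 17% in these data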;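 note: assay run at fixed EC70 calcium of 1.6 mM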
CRFR2-BP ag: agonists of human CRF-binding protein/CRF-R2 receptor complex | HEK293 CRF-R2/CRF-BP, calcium dye fluorescence (FLIPR); percent of saturating CRF peptide response | 350,000 compounds, 0.46% hits | activation, % at 13.2 µM | AID 588473;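 active = activation of at least 50%, plus an integration ratio under a set limit after plate pattern correction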;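 note: plate controls were neutral control wells without compound for no effect and CRF at EC100 for full effect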
DDE Tn6 FP inh: DD(E)-Tn6 binding inhibition, primary FP screen. P02675. Fibrin DD(E) TRITC-Tn6 fluorescence polarization displacement. inhibition, % at 8.3 µM. 370,000 compounds, 0.21% hits;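 active = inhibition above a per-campaign cutoff: mean of compounds within control limits plus 3 SD, cut at about 15% in these data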;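 note: 0% = median of all compound wells on the plate and 100% = blocking peptide control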
CRFR2-BP antag: antagonists of CRF-binding protein/CRF-R2 receptor complex; HEK293 CRF-R2/CRF-BP, CRF-induced calcium fluorescence; inhibition, % at 11.8 µM; 350,000 compounds, 0.59% hits;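 active = inhibition of the ligand-induced calcium signal above about 50% at the single tested concentration, limit read from the data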
* hit, by the source's call; . = no result given; + = active, no number. A selection: hits, their analogues and other compounds. The true share with any hit is near 1.4%.

SMILES	RTF Ca sens act	Tn7 DDE FP	Cardiac RTF inh	CRFR2-BP ag	DDE Tn6 FP inh	CRFR2-BP antag
COc1ccc(Nc2nc(Cl)nc(NCc3ccco3)n2)c(OC)c1	4	5	-10	-2	-2	56*
CCCNc1c(F)c(F)c2c(C)c3ccccc3nc2c1F	36*	7	-48	3	4	-6
O=C1CN(C(=O)CSc2nc3ccccc3n2CCc2ccccc2)c2ccccc2N1	5	-6	-22	1	-6	-18
CC1=NOC(=O)/C1=C\c1ccc(-c2ccc(Br)cc2)o1	4	0	-6	69*	1	-27
CC(NC(=O)/C(C#N)=C/c1cn[nH]c1-c1ccccc1)c1ccccc1 (stereo not given)	2	-2	-4	0	-7	-14
COC(=O)[C@]12C[C@H](CC(=O)NCC3CCCCC3)C(=O)N(Cc3ccccc3)C1=C[C@H](C1CCCC1)O[C@@H]2C	.	-1	.	.	8	.
COc1ccc(NC(=O)C(Sc2ccccc2)c2ccccc2)c(OC)c1 (stereo not given)	2	6	0	2	0	51*
CC(=O)N(Cc1ccco1)c1nc(C(=O)Nc2ccc(Cl)cc2)c(C)s1	1	-6	-3	3	6	65*
Cc1ccc(C(=O)NN2C(=O)/C(=C/c3cn(C)c4ccccc34)SC2=S)cc1	77*	-4	-55	43	-2	-91
CC(C)c1nc(C#N)c(NCCCn2ccnc2)o1	12	-6	-2	0	4	-6
NS(=O)(=O)c1ccc(NC(=O)COc2ccc(C(=O)c3ccc(F)cc3)cc2)cc1	17	1	-2	2	24*	-8
CCCn1nc(C(=O)Nc2cc(S(=O)(=O)Nc3ccc(OC)cc3)ccc2O)c2ccccc2c1=O	-3	5	2	-1	2	54*
N#C/C(=C\c1ccc([N+](=O)[O-])o1)c1nc2ccccc2[nH]1	.	3	.	66*	4	-81
CCn1cc(C2=NOC(C(=O)Nc3ccccc3C(=O)OC)C2)c(C)n1 (stereo not given)	2	.	-4	-5	.	52*
CC(C)Cc1csc(NC(=O)c2ccc(Cl)cc2)c1C(=O)O	2	7	-1	27	4	95*
Cc1ccc(-n2c(N)c(C(N)=O)sc2=S)cc1	2	1	2	-1	-1	-29
CCCS(=O)(=O)N1CCC(C(=O)NCCCOC(C)C)CC1	8	4	-10	3	6	60*
CC1=C(C(N)=O)S(=O)(=O)c2ccccc21	3	-5	-8	4	-2	4
O=C(CCN1CCCCC1=O)NC1CCCN(Cc2ccc(Cl)cc2)C1 (stereo not given)	4	-2	-7	0	-8	89*
O=C(CSc1nnc(Cc2ccccc2)o1)N1CCCC1	4	-3	-4	-2	9	3
COC(=O)[C@]12C[C@H](CC(=O)NCc3cccs3)C(=O)N(Cc3ccco3)C1=C[C@H](C(C)(C)C)O[C@@H]2C	.	4	.	.	1	.
Cn1cccc1/C=C1\CCC/C(=C\c2cccn2C)C1=O	181*	-5	-310	155*	-4	-185
Cc1ccc(C(=O)NCc2cccnc2)o1	-1	2	0	2	-1	84*
O=C(O)C(c1ccccc1)N1C(=O)/C(=C\c2ccc(-c3ccc(Br)cc3)o2)SC1=S (stereo not given)	63*	-3	-65	85*	-12	-57
O=C1CSc2ccc(C(=O)Nc3cccc(S(=O)(=O)Nc4ccc(Br)cc4)c3)cc2N1	1	-4	-8	6	+	-19
SMILES	RTF Ca sens act	Tn7 DDE FP	Cardiac RTF inh	CRFR2-BP ag	DDE Tn6 FP inh	CRFR2-BP antag
COC(=O)c1cc(OC)c(OC)cc1NC(=O)c1ccco1	4	-4	-6	1	-10	76*
COc1cc(/C=C2\C(=N)N3N=C(S(C)(=O)=O)SC3=NC2=O)ccc1OCCOc1ccc(C)cc1	-6	0	-11	8	8	72*
CCOC(=O)Oc1ccc2c(=O)c(Oc3cc(C)cc(C)c3)coc2c1	1	-4	-5	11	5	10
N#Cc1cccc(NC(=O)CSc2ccc3c4c(cccc24)C(=O)c2ccccc2-3)c1	42*	-9	-58	224*	0	-219
O=C1C(=O)c2cccnc2-c2ncccc21	.	-5	.	.	5	.
CC1(C)CC(=O)C=C(c2ccc(-c3ccc(S(C)(=O)=O)cc3)cc2)C1=O	.	7	.	2	0	-14
Cc1ccccc1C(=O)NNC(=S)Nc1cccc(C(F)(F)F)c1	1	-12	-15	13	3	46
O=C(Nc1ccccc1N1CCCC1)c1ccccc1Cl	-5	-8	-7	-1	-5	17
O=C(c1cc(Cl)cc(Cl)c1)N1CC[C@H]2[C@H](CCCN2Cc2ccc(F)cc2)C1	.	2	.	.	-4	.
CC(C)(C)NC(=O)[C@H](c1cccnc1)N(C(=O)c1ccco1)c1ccc(C(C)(C)C)cc1	.	8	.	.	3	.
O=[N+]([O-])c1ccc(NCCCN2CCC(C(O)(c3ccccc3)c3ccccc3)CC2)cc1	.	-6	.	.	-1	.
Cc1ccn(C(=O)c2ccc(NC(=O)C3CCCCC3)cc2)n1	1	6	-2	-4	10	54*
COc1ccc(OC2C(=O)N(c3cc(C)ccc3C)C2c2ccc(OC)c(OC)c2)cc1 (stereo not given)	2	10	-2	2	5	51*
CCCCN(C)C(=O)c1cn(C(C)c2ccccc2)nn1 (stereo not given)	.	7	.	.	5	.
NS(=O)(=O)c1ccc(CCNC(=O)COC(=O)CCc2c[nH]c3ccccc23)cc1	-2	2	-1	76*	5	-39
CC(=O)NC(=S)NNC(=O)CCc1ccccc1	7	7	-3	30	1	-21
COc1ccc(/C=N/NS(=O)(=O)c2ccccc2)cc1OC(=O)c1ccc(C)cc1	1	-7	4	-3	-1	51*
COc1ccc(C2c3ccc(O)cc3Oc3ncn(Cc4ccccc4)c(=N)c32)cc1OC (stereo not given)	44*	2	-60	0	-7	1
Cc1ccc(N(Cc2ccc([N+](=O)[O-])cc2)C(=O)c2ccco2)cc1	5	6	-2	-4	7	62*
CCOC(=O)NC[C@@]1(C(=O)OC)CC(=O)N(Cc2ccc(Cl)cc2)[C@@H]1c1ccc(OC)cc1	.	0	.	.	-1	.
